How the values were obtained:
[1] = test system: Hs27 fibroblasts; assay: Cell viability MTT assay on Hs27 fibroblasts; type: cell-based, human; conditions: for cytotoxicity against Hs27 fibroblasts (in words): either human cell line
In short: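 In vitro viability screen on Hs27 human fibroblasts, the same cells that serve as hosts in the parasite proliferation assay. IC50 is reported with confidence intervals.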

[2] = test system: HeLa wt cells; assay: Cell viability MTT assay on HeLa wt cells; type: cell-based, human; conditions: for cytotoxicity against HeLa cells (in words): either human cell line
[3] = Antioxidant ABTS decolorization assay; conditions: relative to ascorbic acid
In short: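 Antioxidant capacity is read as ABTS radical decolorization. It is expressed relative to ascorbic acid as ascorbic acid equivalents in mol mol–1. Values are given with standard deviation.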

[4] = Stability experiments in DMSO; type: physicochemical; conditions: up to 40 °C, over 24 h

| SMILES | cytotoxicity against Hs27 fibroblasts (in words) [1] | cytotoxicity against HeLa cells (in words) [2] | ascorbic acid equivalent antioxidant capacity (AEAC) [3] | other results |
| --- | --- | --- | --- | --- |
| COc1cc(C)cc2oc(-c3ccc(C(F)(F)F)cc3)cc(=O)c12 [8ad, 5-Methoxy-7-methyl-2-(4-(trifluoromethyl)phenyl)-4H-chromen-4-one] | noncytotoxic | noncytotoxic | – | – |
| COc1cc(OC)c2c(=O)cc(-c3ccc(C(F)(F)F)cc3)oc2c1 [8bd, 5,7-Dimethoxy-2-(4-(trifluoromethyl)phenyl)-4H-chromen-4-one] | noncytotoxic | noncytotoxic | – | – |
| COc1ccc(-c2cc(=O)c3c(OC)cc(C)c(-c4c(C)cc(OC)c5c(=O)cc(-c6ccc(OC)cc6)oc45)c3o2)cc1 [9aa, rac-5,5′-Dimethoxy-2,2′-bis(4-methoxyphenyl)-7,7′-dimethyl-4H,4′H-[8,8′-bichromene]-4,4′-dione] | – | – | 0.25 equiv ascorbic acid [mol mol^–1] | – |
| COc1cc(C)c(-c2c(C)cc(OC)c3c(=O)cc(-c4ccc(N(C)C)cc4)oc23)c2oc(-c3ccc(N(C)C)cc3)cc(=O)c12 [9ac, rac-2,2′-Bis(4-(dimethylamino)phenyl)-5,5′-dimethoxy-7,7′-dimethyl-4H,4′H-[8,8′-bichromene]-4,4′-dione] | – | – | 0.197 equiv ascorbic acid [mol mol^– | stability in DMSO [4]: stable |
| COc1cc(C)c(-c2c(C)cc(OC)c3c(=O)cc(-c4ccc(C(F)(F)F)cc4)oc23)c2oc(-c3ccc(C(F)(F)F)cc3)cc(=O)c12 [9ad, rac-5,5′-Dimethoxy-7,7′-dimethyl-2,2′-bis(4-(trifluoromethyl)phenyl)-4H,4′H-[8,8′-bichromene]-4,4′-dione] | noncytotoxic | noncytotoxic | – | – |
| COc1cc(OC)c2c(=O)cc(-c3ccc(C(F)(F)F)cc3)oc2c1-c1c(OC)cc(OC)c2c(=O)cc(-c3ccc(C(F)(F)F)cc3)oc12 [9bd, rac-5,5′,7,7′-Tetramethoxy-2,2′-bis(4-(trifluoromethyl)phenyl)-4H,4′H-[8,8′-bichromene]-4,4′-dione] | noncytotoxic | noncytotoxic | – | – |
| Cc1cc(O)c2c(=O)cc(-c3ccc(N(C)C)cc3)oc2c1-c1c(C)cc(O)c2c(=O)cc(-c3ccc(N(C)C)cc3)oc12 [compound 11, rac-2,2′-Bis(4-(dimethylamino)phenyl)-5,5′-dihydroxy-7,7′-dimethyl-4H,4′H-[8,8′-bichromene]-4,4′-dione] | – | – | 0.037 equiv ascorbic acid [mol mol^– | IC50 ([1]; Homo sapiens, HS27, 24 h, read-out: IC50 (Hs27)): > 200 µM; IC50 ([2]; Homo sapiens, HeLa, 48 h, read-out: IC50 (HeLa)): > 100 µM |
